In ChEMBL document CHEMBL5370689, “Development of Allosteric NIK Ligands from Fragment-Based NMR Screening” (ACS Med Chem Lett, 2023) one finds Kd, Activity and solubility data, which are given here for twelve molecules.

pKd: −log10 of the molar value. The source made the active and inactive calls.

Series [1] has as its target T1, Mitogen-activated protein kinase kinase kinase 14 (Homo sapiens, UniProt Q99558). Description: Binding affinity to biotinylated N-terminal 6His-tagged/TEV cleavage site-fused human NIK in presence of AMP-PNP by SPR analysis. The method in brief:
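Dose–response SPR used biotinylated NIK in the presence of saturating AMP-PNP. Kd came from the fitted binding curve, reported as mean ± SEM of two determinations.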
Target sequence in this assay (Q99558 whole entry, the tested form may be a part): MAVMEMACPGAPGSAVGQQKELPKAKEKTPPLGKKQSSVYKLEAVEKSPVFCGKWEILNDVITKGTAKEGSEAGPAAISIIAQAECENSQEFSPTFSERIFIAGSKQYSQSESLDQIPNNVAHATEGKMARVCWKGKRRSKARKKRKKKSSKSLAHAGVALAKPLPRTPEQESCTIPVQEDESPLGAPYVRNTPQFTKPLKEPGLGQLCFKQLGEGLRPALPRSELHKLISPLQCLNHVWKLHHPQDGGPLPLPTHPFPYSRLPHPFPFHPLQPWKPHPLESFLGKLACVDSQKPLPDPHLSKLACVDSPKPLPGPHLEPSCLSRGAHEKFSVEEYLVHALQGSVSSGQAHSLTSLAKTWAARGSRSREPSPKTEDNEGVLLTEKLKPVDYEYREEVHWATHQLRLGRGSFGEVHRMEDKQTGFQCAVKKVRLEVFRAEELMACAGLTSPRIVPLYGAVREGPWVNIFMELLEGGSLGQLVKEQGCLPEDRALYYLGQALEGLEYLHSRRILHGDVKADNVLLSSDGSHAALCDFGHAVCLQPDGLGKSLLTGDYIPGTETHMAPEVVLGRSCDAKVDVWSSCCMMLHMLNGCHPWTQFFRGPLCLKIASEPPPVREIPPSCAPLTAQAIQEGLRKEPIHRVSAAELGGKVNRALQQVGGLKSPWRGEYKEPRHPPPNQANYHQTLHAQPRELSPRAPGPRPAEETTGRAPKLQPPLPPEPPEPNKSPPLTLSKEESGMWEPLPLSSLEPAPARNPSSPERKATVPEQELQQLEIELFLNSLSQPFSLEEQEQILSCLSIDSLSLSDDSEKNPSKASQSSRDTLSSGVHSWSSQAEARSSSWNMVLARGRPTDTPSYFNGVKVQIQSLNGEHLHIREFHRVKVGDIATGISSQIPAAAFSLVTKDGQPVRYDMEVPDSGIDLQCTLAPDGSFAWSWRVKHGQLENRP

In series [2] the target is T1, Mitogen-activated protein kinase kinase kinase 14. Description: Binding affinity to biotinylated N-terminal 6His-tagged/TEV cleavage site-fused human NIK by SPR analysis. A digest of the protocol:
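Biotinylated NIK was probed by SPR with no nucleotide added, in dose–response format. Responses were plotted as a binding curve to give Kd, reported as mean ± SEM of two determinations.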
Target sequence in this assay (Q99558 whole entry, the tested form may be a part): as above

Series [3] shares this target. Description: Binding affinity to N-terminal 6His-tagged/TEV cleavage site-fused human NIK assessed as attenuation of spectral signal at 100 uM by 1H-CPMG-NMR analysis relative to control.
Target sequence in this assay (Q99558 whole entry, looked up, the tested form may be a part): as the sequence (Q99558 whole entry, the tested form may be a part) above
Series [4] can be described thus: Redox activity of the compound in HEPES/NaCl at pH 7.5 measured after 60 mins in presence of DTT by resazurin reagent based assay. The class given is physicochemical. The settings on record: pH 7.5, 1 h. The method in brief:
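A plate-based redox assay screened for redox activity as a source of false positives. NSC 663284, a known redox-active molecule, served as the positive control.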

Series [5] deals with T1, Mitogen-activated protein kinase kinase kinase 14. Briefly: Binding affinity to biotinylated N-terminal 6His-tagged/TEV cleavage site-fused human NIK at <500 uM by SPR analysis. The method in brief: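 Biotinylated NIK used as the SPR surface. Each fragment was run at five concentrations, and the responses were fitted to a binding curve to estimate affinity. A 500 µM affinity cut-off was applied.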
Target sequence in this assay (Q99558 whole entry, looked up, the tested form may be a part): as the sequence (Q99558 whole entry, the tested form may be a part) above

Series [6] is described as follows: Aqueous solubility of the compound in K2HPO4 in D2O with 5% DMSO-d6 at pH 7.4 by qNMR spectra analysis. The class given is physicochemical. The settings on record: K2HPO4 buffer in D2O with 5% DMSO-d6, pH 7.4.
Series [7] is described as follows: Aggregation property of the compound in sodium phosphate buffer at pH 7.4 by 1H-NMR spectra analysis. Type of series: physicochemical.
Series [8] deals with T1, Mitogen-activated protein kinase kinase kinase 14. Description: Binding affinity to N-terminal 6His-tagged/TEV cleavage site-fused human NIK assessed as attenuation of spectral signal at 100 uM in presence of AMP-PNP by 1H-CPMG-NMR analysis relative to control.
Target sequence in this assay (Q99558 whole entry, looked up, the tested form may be a part): as the sequence (Q99558 whole entry, the tested form may be a part) above

Consider `OC1(C2CC2)CCOc2cc(Cl)ccc21` (stereo not given), for which the negative logarithm of the Kd (pKd) in series [1] was 3.54; in series [2], 4.39.
The corresponding values for `COC1CCOc2cc(Cl)ccc21` (stereo not given) are less than 3.00 and less than 3.00.
The corresponding values for `Cc1ccc2c(c1)C(O)CCO2` (stereo not given) are less than 3.00 and less than 3.00.
The corresponding values for `CC1(O)CCOc2cc(Cl)ccc21` (stereo not given) are less than 3.00 and less than 3.00.
For `Cc1ccc2c(c1)OCCC2O` (stereo not given), the pKd in series [1] and in series [2] was less than 3.00 in each case.
On to `CCC1(O)CCOc2cc(Cl)ccc21` (stereo not given), for which the pKd in series [1] was 3.23; in series [2], 3.69.
On to `COc1cc(Cl)cc(C)c1C(C)(O)C1CC1` (stereo not given), for which the values for the pKd in series [1] and in series [2] were 3.84 and 3.82, respectively.
In the case of `OC1CCOc2cc(Cl)ccc21` (stereo not given), the pKd is 3.67 in series [1] and 3.89 in series [2]. For the same molecule, the Activity is more than 50% in series [3], “Not Active” in series [4], “Not Active” in series [7] and more than 50% in series [8]. In series [5], the result was Active. The same molecule displayed a solubility in series [6] not below 5 mM.
In the case of `OC1(c2ccccc2)CCOc2cc(Cl)ccc21` (stereo not given), the pKd was 3.43 in series [1] and 3.24 in series [2].
The corresponding values for `Cc1cccc2c1OCCC2O` (stereo not given) are less than 3.00 and less than 3.00.
The corresponding values for `Cc1cc(Cl)cc2c1C(O)(c1ccccc1)CCO2` (stereo not given) are 3.14 and 3.44.
Taken in the same sequence, the figures for `Cc1cccc2c1C(O)CCO2` (stereo not given) were 3.88 and 3.87.
